An excerpt weighted towards active compounds, which were near 1.3% of everything screened.
PfGluPho inh = PfG6PD enzyme inhibitors, primary screen, biochemical, fluorescence intensity, uHTS; glucose-6-phosphate dehydrogenase-6-phosphogluconolactonase (Plasmodium falciparum 3D7); PfGluPho enzyme, NADPH resazurin-diaphorase fluorescence; AID 504690, 2011; inhibition, % at 20 µM; 0.78% of 350,000 active;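 active = inhibition reaching at least a set limit at 20 µM in the primary screen, cut at about 59% in these data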
G6PDH counter = L. mesenteroides G6PDH inhibitors, counter-screen for G6PDH-coupled screening assays, biochemical, Leuconostoc mesenteroides enzyme. Purified L. mesenteroides G6PDH, diaphorase/resazurin coupled fluorescence, 45 min. inhibition, % at 5 µM. 0.12% of 200,000 active. AID 1020, 2008; in the data active = inhibition above about 50%
HKDC1 inhibitor = HKDC1 hexokinase inhibitors, primary screen, biochemical, fluorescence, uHTS; recombinant HKDC1, G6PDH/diaphorase resazurin coupled fluorescence; 0.16% of 340,000 active; inhibition, % at 20 µM; Q2TB90; AID 493160, 2011;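 active = inhibition above about 35% when tested at 20 µM, limit read from the data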
Target sequence (Q2TB90 whole entry, looked up): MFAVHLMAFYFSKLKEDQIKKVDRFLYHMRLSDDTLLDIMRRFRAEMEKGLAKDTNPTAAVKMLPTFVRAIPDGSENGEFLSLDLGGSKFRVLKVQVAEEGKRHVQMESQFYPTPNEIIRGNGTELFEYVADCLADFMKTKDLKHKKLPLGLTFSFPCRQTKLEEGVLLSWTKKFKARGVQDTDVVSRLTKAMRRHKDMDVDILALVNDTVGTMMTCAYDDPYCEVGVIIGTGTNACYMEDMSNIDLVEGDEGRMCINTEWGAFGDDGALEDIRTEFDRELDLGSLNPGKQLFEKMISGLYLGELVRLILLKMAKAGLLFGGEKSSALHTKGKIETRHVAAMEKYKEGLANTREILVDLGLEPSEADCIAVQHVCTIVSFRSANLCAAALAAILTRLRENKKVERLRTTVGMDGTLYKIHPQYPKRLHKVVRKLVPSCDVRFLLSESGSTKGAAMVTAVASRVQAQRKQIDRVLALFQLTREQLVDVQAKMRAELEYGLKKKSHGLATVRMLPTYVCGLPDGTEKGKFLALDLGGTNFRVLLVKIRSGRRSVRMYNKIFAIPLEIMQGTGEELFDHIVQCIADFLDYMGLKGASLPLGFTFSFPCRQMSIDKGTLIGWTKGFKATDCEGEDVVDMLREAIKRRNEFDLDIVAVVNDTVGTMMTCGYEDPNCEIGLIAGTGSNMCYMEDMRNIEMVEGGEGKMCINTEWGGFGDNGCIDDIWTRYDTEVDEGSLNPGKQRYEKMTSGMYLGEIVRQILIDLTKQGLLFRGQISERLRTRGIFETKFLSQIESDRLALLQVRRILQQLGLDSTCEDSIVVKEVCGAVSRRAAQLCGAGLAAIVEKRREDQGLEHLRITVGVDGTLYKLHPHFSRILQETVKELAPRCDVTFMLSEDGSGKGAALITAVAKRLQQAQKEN
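Test system: Recombinant HKDC1 (HK5) hexokinase enzyme, produced in-house | Input: HKDC1 at 5 µg/mL | Buffer or medium: Tris pH 8.0 buffer with MgCl2, Tween-20, BSA, BME | Schedule: 90 min reaction incubation at room temperature, dark | Technique: Resazurin-to-resorufin fluorescence via G6PDH and diaphorase coupling, 525/613 nm | Controls: DMSO wells with and without enzyme mix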
Diaphorase inh = diaphorase inhibitors and chemical oxidizers, primary screen, counter-screen for diaphorase-coupled primary assays, biochemical, uHTS, resorufin fluorescence. diaphorase resazurin-to-resorufin fluorescence, NADH, 16 min; bacterial (C. kluyveri) enzyme, not human. inhibition, % at 20 µM. 0.69% of 190,000 active;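 active = primary screen inhibition at 20 µM above a set limit, cut at about 50% in these data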
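System: Diaphorase enzyme from Clostridium kluyveri | Amount: Enzyme working solution with 0.14 U/mL diaphorase | Benchmarks: No-NADH positive control and DMSO neutral control | Signal: Fluorescence of resorufin formed from resazurin, Ex 544/Em 590 nm | Schedule: 16-min room-temperature incubation before reading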
Diaph act CS = compounds boosting diaphorase resazurin reduction – biochemical, uHTS, resorufin fluorescence, counter-screen for diaphorase-coupled primary assays, primary screen; activation factor at 20 µM; Diaphorase/resazurin coupled assay, 16 min; active compounds read high; 1 = vehicle wells, 0 = NADH-free wells; 0.005% of 190,000 active; AID 1229, 2008;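 active = diaphorase activity raised at least twofold by the compound at 20 µM; inactive = activation factor below 2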
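test system = bacterial diaphorase enzyme (C. kluyveri) | quantity = enzyme 0.07 U/mL final | reagent = NADH substrate 0.114 mM plus resazurin dye 0.1 mM, final | incubation = 16 min enzyme reaction, ambient temperature | buffer or medium = HEPES pH 7.4 buffer with MgCl2 and Tween 20 | signal = fluorescence of resorufin, 544 nm excitation, 590 nm emission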
PfGluPho conf = PfG6PD inhibitors, hit retest, confirmation, biochemical, fluorescence intensity, single concentration; shares compounds with PfGluPho inh; recombinant PfGluPho, NADPH-diaphorase-resazurin fluorescence; inhibition, % at 20 µM; 34% of 2,400 active; AID 504753, 2011;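 active = inhibition of at least 50% at 20 µM in any single replicate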
Diaphorase 10uM = diaphorase inhibitors and chemical oxidizers, confirmation, counter-screen for P. falciparum G6PD inhibitor project, biochemical, fluorescence intensity, 10 µM NADPH | inhibition, % at 20 µM | 39% of 820 active | AID 504862, 2011 | shares compounds with PfGluPho inh | diaphorase-coupled resazurin reduction, NADPH 10 uM;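 active = average inhibition reaching 50% or more with the compound at 20 µM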;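 note: resorufin red fluorescence formed as diaphorase reduces resazurin using NADPH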
Diaph ctr 30uM = diaphorase inhibitors and chemical oxidizers, confirmation, counter-screen for P. falciparum G6PD inhibitor project, biochemical, fluorescence intensity, 30 µM NADPH; 29% of 820 active; Diaphorase/resazurin coupled assay, resorufin fluorescence; shares compounds with PfGluPho inh; inhibition, % at 20 µM;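 active = inhibition averaging 50% or more, tested at 20 µM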
A number is an active result.

For Cc1ccc(NC(=O)c2ccc(-n3cccn3)c([N+](=O)[O-])c2)cc1C the results were PfGluPho inh 77, G6PDH counter inactive, HKDC1 inhibitor inactive, Diaphorase inh inactive, Diaph act CS inactive and PfGluPho conf inactive.
S=C(NCCc1ccccc1)Nc1ccccn1 was read as PfGluPho inh inactive, G6PDH counter inactive, HKDC1 inhibitor inactive, Diaphorase inh inactive and Diaph act CS inactive.
For O=S(=O)(Nc1ccccc1N1CCOCC1)c1ccc(Cl)cc1 the results were PfGluPho inh 70, HKDC1 inhibitor inactive and PfGluPho conf inactive.
For CCOc1ccccc1-n1c(=S)sc2c(=O)n(-c3ccc(C)cc3)c(=S)[nH]c21 the results were PfGluPho inh 98, G6PDH counter inactive, HKDC1 inhibitor inactive, Diaphorase inh inactive, Diaph act CS inactive, PfGluPho conf 78, Diaphorase 10uM 56 and Diaph ctr 30uM 51.
Screening O=C(NNC(=O)c1ccccc1OCc1ccc(F)cc1)c1ccccc1O returned PfGluPho inh 120, HKDC1 inhibitor inactive, PfGluPho conf 70, Diaphorase 10uM 67 and Diaph ctr 30uM 50.
Screening O=C(O)CCS(=O)(=O)c1cccc2cccnc12 returned PfGluPho inh inactive, G6PDH counter inactive, HKDC1 inhibitor inactive, Diaphorase inh inactive and Diaph act CS inactive.
Screening CCn1c(=S)sc2c(=O)n(-c3ccccc3)c(=S)[nH]c21 returned PfGluPho inh inactive, G6PDH counter inactive, HKDC1 inhibitor inactive, Diaphorase inh inactive and Diaph act CS inactive.
C/C(Cn1nnc2ccccc21)=N\OC(=O)c1ccccc1C was read as PfGluPho inh inactive, G6PDH counter inactive, HKDC1 inhibitor inactive, Diaphorase inh inactive and Diaph act CS inactive.
CC(C)OCCCNC(=O)C(NS(=O)(=O)c1ccc2c(c1)c(=O)n(C)c(=O)n2C)c1ccccc1 (centres undefined) was read as G6PDH counter inactive, Diaphorase inh inactive and Diaph act CS inactive.
Screening CC(C)C(=O)NC(c1cccs1)c1cc([N+](=O)[O-])c2cccnc2c1O (centres undefined) returned PfGluPho inh inactive, G6PDH counter inactive, HKDC1 inhibitor inactive, Diaphorase inh inactive and Diaph act CS inactive.
Screening Cc1ccc(C(=O)NCc2ccncc2)cc1S(=O)(=O)N1CCOCC1 returned PfGluPho inh inactive and HKDC1 inhibitor inactive.
Screening CC1(C)Cc2ccccc2C2=C(C(=O)N3CCCCCC3)C(=O)C(=O)N21 returned PfGluPho inh inactive, G6PDH counter inactive, HKDC1 inhibitor inactive, Diaphorase inh inactive and Diaph act CS inactive.
For Cc1ccc(C)n1-c1ccc(N2CCOCC2)cc1 the results were PfGluPho inh inactive, G6PDH counter inactive, HKDC1 inhibitor inactive, Diaphorase inh inactive and Diaph act CS inactive.
For O=C(CSCc1ccc(Cl)cc1)N/N=C/c1ccccc1 the results were PfGluPho inh 118.1, G6PDH counter inactive, HKDC1 inhibitor inactive, Diaphorase inh inactive, Diaph act CS inactive, PfGluPho conf 92.9, Diaphorase 10uM 90.3 and Diaph ctr 30uM 79.6.
`Cc1cccn2cc(-c3c[nH]c4ccccc34)nc12` gave PfGluPho inh inactive, G6PDH counter inactive, HKDC1 inhibitor inactive, Diaphorase inh inactive and Diaph act CS inactive.
Screening CCOC(=O)c1cnc(-c2ccccc2)nc1Oc1ccc(Cl)cc1 returned PfGluPho inh inactive, G6PDH counter inactive, HKDC1 inhibitor inactive, Diaphorase inh inactive and Diaph act CS inactive.
CC(C)(C)OC(=O)N1CCCN(C(=O)Nc2ccccc2)CC1 was read as PfGluPho inh inactive and HKDC1 inhibitor inactive.
COc1ccc(CNC(=O)CSc2nnc(C)c(=O)[nH]2)cc1 was read as PfGluPho inh inactive and HKDC1 inhibitor inactive.
`C[C@@H]1CCC[C@@]2(O[C@@H](CCO)C[C@H](O)[C@H]2O)O1` gave PfGluPho inh inactive and HKDC1 inhibitor inactive.
Screening CC(=O)N1CCN(c2ccc(NCc3cccc4ccccc34)cc2)CC1 returned PfGluPho inh 63, HKDC1 inhibitor inactive and PfGluPho conf inactive.
`COc1ccc(OCC(=O)OCC(=O)NC2CCCCC2C)cc1` (centres undefined) gave PfGluPho inh inactive and HKDC1 inhibitor inactive.
`Cc1ccc2nc(-c3ccc4c(c3)OCCO4)cn2c1` gave PfGluPho inh 109, HKDC1 inhibitor inactive, PfGluPho conf 58, Diaphorase 10uM 74 and Diaph ctr 30uM 61.
For O=[N+]([O-])c1c(NCCCO)cc(Sc2nc3ccccc3s2)c2nonc12 the results were PfGluPho inh 77, G6PDH counter 51, HKDC1 inhibitor inactive, Diaphorase inh 71, Diaph act CS inactive, PfGluPho conf 54, Diaphorase 10uM inactive and Diaph ctr 30uM inactive.
Screening Cc1cccc(C)c1OCC(=O)Nc1ncn[nH]1 returned PfGluPho inh inactive, G6PDH counter inactive, HKDC1 inhibitor inactive, Diaphorase inh inactive and Diaph act CS inactive.
Cc1noc(C)c1S(=O)(=O)Nc1ccccc1N1CCOCC1 was read as PfGluPho inh inactive and HKDC1 inhibitor inactive.
For COc1ccc2cc(CN(Cc3ccco3)C(=S)NCC3CCCO3)c(=O)[nH]c2c1 (centres undefined) the results were PfGluPho inh 67, G6PDH counter inactive, HKDC1 inhibitor inactive and PfGluPho conf inactive.
O=S(=O)(Nc1c(O)ccc2ccccc12)c1ccc(F)cc1 was read as PfGluPho inh 75.8, HKDC1 inhibitor inactive and PfGluPho conf inactive.
Screening CCC(=O)OCCNc1cc(Sc2nc3ccccc3[nH]2)c2nonc2c1[N+](=O)[O-] returned PfGluPho inh inactive, G6PDH counter inactive, HKDC1 inhibitor inactive, Diaphorase inh inactive and Diaph act CS inactive.
Cn1nc(C(F)(F)F)c2cc(NC(=O)OCc3ccc(F)cc3)sc21 was read as PfGluPho inh 59.0, G6PDH counter inactive, HKDC1 inhibitor inactive, Diaphorase inh inactive, Diaph act CS inactive and PfGluPho conf inactive.
`CC1(C)CC(=O)C=C(NCCN2CCN(C(=S)NC3CCCCC3)CC2)C1` gave PfGluPho inh inactive and HKDC1 inhibitor inactive.
